The target of data set [1] is MAP kinase-activated protein kinase 2 (Homo sapiens) (UniProt P49137). The data set is described as follows: Binding affinity to wild-type human partial length MAPKAPK2 (V48 to D345 residues) expressed in bacterial expression system assessed as remaining unbound target protein level at 1000 nM by Kinomescan method relative to control. The method, boiled down:
(§1)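 KINOMEscan binding panel of 468 kinases/mutants. Inhibitor was tested at a single concentration of 1 μM. Binding is reported as percent of control, defined relative to a DMSO control.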

Data set [2] concerns the target STE20-like serine/threonine-protein kinase (Homo sapiens) (UniProt Q9H2G2). Description: Binding affinity to wild-type human partial length SLK (S14 to A307 residues) expressed in bacterial expression system assessed as remaining unbound target protein level at 1000 nM by Kinomescan method relative to control.
The species named for another data set is Homo sapiens. Description: Selectivity ratio of IC50 for recombinant full length His-tagged human CDK2/CyclinA to IC50 for recombinant full length His-tagged human CDK9/CyclinT1.
The target of data set [3] is Serine/threonine-protein kinase RIO3 (Homo sapiens) (UniProt O14730). The data set is described as follows: Binding affinity to wild-type human full length RIOK3 (M1 to E519 residues) expressed in bacterial expression system assessed as remaining unbound target protein level at 1000 nM by Kinomescan method relative to control. The method, boiled down:
(§2)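 KINOMEscan competition binding profile across a panel of 468 kinases and mutants, with the inhibitor tested at a single concentration of 1 μM. Binding is reported as percent of control, meaning signal relative to a DMSO control.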

Data set [4] concerns the target Ephrin type-A receptor 2 (Homo sapiens) (UniProt P29317). Description: Binding affinity to wild-type human partial length EPHA2 (T593 to V891 residues) expressed in bacterial expression system assessed as remaining unbound target protein level at 1000 nM by Kinomescan method relative to control.
Data set [5] concerns the target Leucine-rich repeat serine/threonine-protein kinase 2 (Homo sapiens) (UniProt Q5S007). The data set is described as follows: Binding affinity to wild-type human partial length LRRK2 (H970 to E2527 residues) expressed in mammalian expression system assessed as remaining unbound target protein level at 1000 nM by Kinomescan method relative to control.
In data set [6] the target is Serine/threonine-protein kinase TNNI3K (Homo sapiens) (UniProt Q59H18). Description: Binding affinity to wild-type human full length TNNI3K (M1 to S835 residues) expressed in bacterial expression system assessed as remaining unbound target protein level at 1000 nM by Kinomescan method relative to control. The method, boiled down:
as §2

For another data set, the target named is CDK3/Cyclin E (Homo sapiens, UniProt Q00526). The data set is described as follows: Inhibition of recombinant GST-tagged human CDK3/cyclin E1. The format is protein-complex assay.
For data set [7], the target named is Serine/threonine-protein kinase PAK 1 (Homo sapiens) (UniProt Q13153). Description: Binding affinity to wild-type human partial length PAK1 (S149 to H545 residues) expressed in bacterial expression system assessed as remaining unbound target protein level at 1000 nM by Kinomescan method relative to control.
The target of data set [8] is Cyclin-dependent kinase 9 (Homo sapiens, UniProt P50750). The data set is described as follows: Inhibition of CDK9 in human MEC1 cells assessed as decrease in phosphorylation at Thr 186 residues up to 3 uM after 2 hrs by immunoblotting analysis. The format is cell-based.
Data set [9] deals with Phosphatidylinositol 3-kinase C2 domain-containing subunit gamma (Homo sapiens) (UniProt O75747). The data set is described as follows: Binding affinity to wild-type human partial length PIK3C2G (M1 to I1446 residues) expressed in mammalian expression system assessed as remaining unbound target protein level at 1000 nM by Kinomescan method relative to control. The method, boiled down: as §1

Data set [10] concerns the target Serine/threonine-protein kinase ICK (Homo sapiens) (UniProt Q9UPZ9). The data set is described as follows: Binding affinity to wild-type human partial length ICK (M1 to P314 residues) expressed in mammalian expression system assessed as remaining unbound target protein level at 1000 nM by Kinomescan method relative to control. The method, boiled down:
as §1

Data set [11] deals with TGF-beta receptor type-1 (Homo sapiens) (UniProt P36897). The data set is described as follows: Binding affinity to wild-type human partial length TGFBR1 (D179 to M503 residues) expressed in bacterial expression system assessed as remaining unbound target protein level at 1000 nM by Kinomescan method relative to control.
Another data set concerns MOLM-14. Description: Antiproliferative activity against human MOLM14 cells after 72 hrs by Celltiter-Glo assay. The format is functional. Conditions: MOLM-14, 72 h. Summed up: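 Cells seeded at 3000/well in 96-well plates, exposed to serially diluted compound for 72 h at 37 °C, 5% CO2. Viability read by CellTiter-Glo luminescence and normalized to DMSO control. GI50 derived from curve fit, mean of three independent measurements. Culture media: DMEM/10% FBS for adherent lines; IMDM for MV4-11 and MEC-1/2; RPMI 1640 for suspension lines and CHL.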

Data set [12] has as its target RAC-gamma serine/threonine-protein kinase (Homo sapiens) (UniProt Q9Y243). The data set is described as follows: Binding affinity to wild-type human partial length AKT3 expressed in bacterial expression system assessed as remaining unbound target protein level at 1000 nM by Kinomescan method relative to control. Summed up: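 Profiled in a KINOMEscan binding panel with the inhibitor at a single concentration of 1 μM. Binding to each kinase was read out as percent of control, relative to a DMSO control. Strong binders were defined as those with a percent control value below 1.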

The target in data set [13] is Serine/threonine-protein kinase PLK1 (Homo sapiens) (UniProt P53350). Description: Binding affinity to wild-type human partial length PLK1 (A33 to F325 residues) expressed in mammalian expression system assessed as remaining unbound target protein level at 1000 nM by Kinomescan method relative to control.
For data set [14], the target named is Tyrosine-protein kinase Fgr (Homo sapiens) (UniProt P09769). Description: Binding affinity to wild-type human partial length FGR (L233 to T529 residues) expressed in bacterial expression system assessed as remaining unbound target protein level at 1000 nM by Kinomescan method relative to control.
Data set [15] concerns the target Myotonin-protein kinase (Homo sapiens) (UniProt Q09013). Description: Binding affinity to wild-type human partial length DMPK (V47 to V415 residues) expressed in bacterial expression system assessed as remaining unbound target protein level at 1000 nM by Kinomescan method relative to control.
Data set [16] addresses TRAF2 and NCK-interacting protein kinase (Homo sapiens) (UniProt Q9UKE5). The data set is described as follows: Binding affinity to wild-type human partial length TNIK (D4 to K311 residues) expressed in bacterial expression system assessed as remaining unbound target protein level at 1000 nM by Kinomescan method relative to control.
The nature of data set [17]: Half life in mouse at 3 mg/kg, iv by LC-MS/MS analysis. The following applies: in vivo. The data set is classed as ADME, organism-based.
Data set [18] in a line: Clearance in mouse at 3 mg/kg, iv by LC-MS/MS analysis. The data set is classed as ADME, organism-based. Conditions: in vivo.
For data set [19], the target named is cAMP-dependent protein kinase catalytic subunit alpha (Homo sapiens) (UniProt P17612). Description: Binding affinity to wild-type human partial length PKAC-alpha (G10 to F351 residues) expressed in bacterial expression system assessed as remaining unbound target protein level at 1000 nM by Kinomescan method relative to control.
The target of data set [20] is cGMP-dependent protein kinase 2 (Homo sapiens) (UniProt Q13237). The data set is described as follows: Binding affinity to wild-type human partial length PRKG2 (S422 to F762 residues) expressed in mammalian expression system assessed as remaining unbound target protein level at 1000 nM by Kinomescan method relative to control.

Data on one compound can be found in ChEMBL document CHEMBL4261600 (Eur J Med Chem, 2018).

The source made the active and inactive calls.

Sequence of cGMP-dependent protein kinase 2 (Homo sapiens) (Q13237 whole entry, the tested form may be a part): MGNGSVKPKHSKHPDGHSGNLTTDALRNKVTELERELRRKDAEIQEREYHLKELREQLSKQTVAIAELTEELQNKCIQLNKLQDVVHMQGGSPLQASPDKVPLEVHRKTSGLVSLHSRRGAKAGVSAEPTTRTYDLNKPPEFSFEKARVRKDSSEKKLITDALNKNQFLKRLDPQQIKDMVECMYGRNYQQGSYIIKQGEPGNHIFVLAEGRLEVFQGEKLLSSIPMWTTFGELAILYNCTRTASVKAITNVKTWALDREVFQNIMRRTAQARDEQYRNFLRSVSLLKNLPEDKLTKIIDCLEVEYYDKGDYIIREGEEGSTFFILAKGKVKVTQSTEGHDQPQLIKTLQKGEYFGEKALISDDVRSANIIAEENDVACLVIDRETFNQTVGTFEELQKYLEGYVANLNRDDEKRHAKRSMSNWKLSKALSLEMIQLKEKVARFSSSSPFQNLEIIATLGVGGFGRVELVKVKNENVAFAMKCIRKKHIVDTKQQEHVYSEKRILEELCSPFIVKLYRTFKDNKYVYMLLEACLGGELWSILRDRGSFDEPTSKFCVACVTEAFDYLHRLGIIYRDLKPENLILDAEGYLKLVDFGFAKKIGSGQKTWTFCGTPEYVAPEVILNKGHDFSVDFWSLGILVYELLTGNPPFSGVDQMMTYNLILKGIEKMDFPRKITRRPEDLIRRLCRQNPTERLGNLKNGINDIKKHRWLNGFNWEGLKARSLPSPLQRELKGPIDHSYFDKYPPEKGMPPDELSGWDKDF
Sequence of Serine/threonine-protein kinase PLK1 (Homo sapiens) (P53350 whole entry, the tested form may be a part): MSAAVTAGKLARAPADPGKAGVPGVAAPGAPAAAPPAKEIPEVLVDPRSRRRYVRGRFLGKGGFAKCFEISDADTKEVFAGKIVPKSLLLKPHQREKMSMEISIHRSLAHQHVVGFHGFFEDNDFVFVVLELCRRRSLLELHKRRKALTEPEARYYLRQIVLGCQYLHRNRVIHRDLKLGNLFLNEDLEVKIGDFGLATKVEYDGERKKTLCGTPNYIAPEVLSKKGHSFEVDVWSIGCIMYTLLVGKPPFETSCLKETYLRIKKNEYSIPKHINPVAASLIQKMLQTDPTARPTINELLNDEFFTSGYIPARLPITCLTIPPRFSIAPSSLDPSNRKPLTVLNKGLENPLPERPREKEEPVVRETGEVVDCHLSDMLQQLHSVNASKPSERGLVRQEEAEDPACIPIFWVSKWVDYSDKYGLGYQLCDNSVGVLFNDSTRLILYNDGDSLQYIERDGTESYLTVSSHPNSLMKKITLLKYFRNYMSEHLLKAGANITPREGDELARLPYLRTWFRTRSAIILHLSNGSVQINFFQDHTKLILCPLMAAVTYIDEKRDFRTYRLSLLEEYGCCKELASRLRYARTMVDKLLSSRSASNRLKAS
Sequence of Cyclin-dependent kinase 9 (P50750 whole entry, the tested form may be a part): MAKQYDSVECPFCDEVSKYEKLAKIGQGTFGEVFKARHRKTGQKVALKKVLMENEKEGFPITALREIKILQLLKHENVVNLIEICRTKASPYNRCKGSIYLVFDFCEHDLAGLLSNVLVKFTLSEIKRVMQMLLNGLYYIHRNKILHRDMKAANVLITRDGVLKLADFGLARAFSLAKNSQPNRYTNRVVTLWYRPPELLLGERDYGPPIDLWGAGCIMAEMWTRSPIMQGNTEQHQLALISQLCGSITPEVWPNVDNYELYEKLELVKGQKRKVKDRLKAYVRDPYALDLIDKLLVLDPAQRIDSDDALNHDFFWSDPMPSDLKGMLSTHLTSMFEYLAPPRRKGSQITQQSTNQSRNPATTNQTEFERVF
Sequence of Serine/threonine-protein kinase PAK 1 (Homo sapiens) (Q13153 whole entry, the tested form may be a part): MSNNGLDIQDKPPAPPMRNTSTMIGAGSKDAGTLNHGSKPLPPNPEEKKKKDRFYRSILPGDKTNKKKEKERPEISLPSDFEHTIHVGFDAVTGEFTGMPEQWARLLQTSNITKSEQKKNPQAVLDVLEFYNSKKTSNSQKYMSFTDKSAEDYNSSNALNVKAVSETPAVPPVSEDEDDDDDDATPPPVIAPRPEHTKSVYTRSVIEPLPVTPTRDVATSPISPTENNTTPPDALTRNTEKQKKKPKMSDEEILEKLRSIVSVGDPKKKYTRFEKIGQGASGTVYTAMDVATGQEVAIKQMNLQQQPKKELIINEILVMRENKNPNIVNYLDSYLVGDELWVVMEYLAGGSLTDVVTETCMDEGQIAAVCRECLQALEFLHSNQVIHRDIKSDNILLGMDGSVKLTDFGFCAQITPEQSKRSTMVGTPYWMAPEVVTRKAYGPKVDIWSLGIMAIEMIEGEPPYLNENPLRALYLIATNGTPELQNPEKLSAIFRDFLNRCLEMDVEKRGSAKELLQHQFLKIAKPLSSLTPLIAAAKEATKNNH
Sequence of CDK3/Cyclin E (P24864 whole entry, the tested form may be a part): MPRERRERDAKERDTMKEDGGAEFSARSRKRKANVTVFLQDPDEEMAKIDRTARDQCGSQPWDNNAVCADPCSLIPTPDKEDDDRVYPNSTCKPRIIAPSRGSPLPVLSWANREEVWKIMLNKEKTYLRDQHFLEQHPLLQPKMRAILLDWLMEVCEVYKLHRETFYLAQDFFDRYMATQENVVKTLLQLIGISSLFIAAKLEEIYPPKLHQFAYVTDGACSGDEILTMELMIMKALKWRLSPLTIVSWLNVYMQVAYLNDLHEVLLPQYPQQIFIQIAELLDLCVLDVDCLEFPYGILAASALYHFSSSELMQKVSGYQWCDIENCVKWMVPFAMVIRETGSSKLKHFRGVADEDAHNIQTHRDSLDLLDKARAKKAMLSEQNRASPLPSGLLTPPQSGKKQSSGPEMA
Sequence of CDK3/Cyclin E (Q00526 whole entry, the tested form may be a part): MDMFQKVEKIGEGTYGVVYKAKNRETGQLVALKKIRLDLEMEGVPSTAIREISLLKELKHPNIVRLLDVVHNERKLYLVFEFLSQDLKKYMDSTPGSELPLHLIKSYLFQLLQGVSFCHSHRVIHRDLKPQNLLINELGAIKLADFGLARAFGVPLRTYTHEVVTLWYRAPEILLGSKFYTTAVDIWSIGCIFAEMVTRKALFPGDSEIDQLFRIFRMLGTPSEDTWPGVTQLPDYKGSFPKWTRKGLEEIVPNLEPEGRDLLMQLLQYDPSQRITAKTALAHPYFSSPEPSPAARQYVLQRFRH
Sequence of Ephrin type-A receptor 2 (Homo sapiens) (P29317 whole entry, the tested form may be a part): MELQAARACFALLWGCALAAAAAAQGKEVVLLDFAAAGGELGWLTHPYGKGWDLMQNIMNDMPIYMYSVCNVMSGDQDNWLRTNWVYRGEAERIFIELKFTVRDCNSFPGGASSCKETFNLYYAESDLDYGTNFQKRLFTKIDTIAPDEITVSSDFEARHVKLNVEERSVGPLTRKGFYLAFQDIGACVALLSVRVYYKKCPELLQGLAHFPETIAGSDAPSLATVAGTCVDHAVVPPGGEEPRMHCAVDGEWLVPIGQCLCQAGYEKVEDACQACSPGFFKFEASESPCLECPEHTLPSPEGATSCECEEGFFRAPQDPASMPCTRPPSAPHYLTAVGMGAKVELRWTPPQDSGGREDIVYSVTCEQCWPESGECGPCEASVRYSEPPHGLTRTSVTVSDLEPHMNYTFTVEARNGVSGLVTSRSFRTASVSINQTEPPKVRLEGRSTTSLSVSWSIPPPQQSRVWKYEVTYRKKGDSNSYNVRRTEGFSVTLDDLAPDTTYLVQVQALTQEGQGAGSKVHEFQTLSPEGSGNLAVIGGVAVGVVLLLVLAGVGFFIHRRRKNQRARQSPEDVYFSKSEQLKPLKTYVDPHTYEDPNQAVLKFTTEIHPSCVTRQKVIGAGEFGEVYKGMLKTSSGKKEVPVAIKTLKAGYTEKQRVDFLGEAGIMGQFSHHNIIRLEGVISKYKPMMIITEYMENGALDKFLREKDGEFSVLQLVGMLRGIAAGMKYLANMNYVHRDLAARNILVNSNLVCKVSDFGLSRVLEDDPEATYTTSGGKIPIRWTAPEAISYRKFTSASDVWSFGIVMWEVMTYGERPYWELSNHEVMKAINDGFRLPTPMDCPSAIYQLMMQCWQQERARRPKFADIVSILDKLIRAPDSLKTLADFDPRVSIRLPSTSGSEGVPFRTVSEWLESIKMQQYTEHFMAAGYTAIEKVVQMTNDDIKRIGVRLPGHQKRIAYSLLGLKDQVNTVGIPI
Sequence of Serine/threonine-protein kinase TNNI3K (Homo sapiens) (Q59H18 whole entry, the tested form may be a part): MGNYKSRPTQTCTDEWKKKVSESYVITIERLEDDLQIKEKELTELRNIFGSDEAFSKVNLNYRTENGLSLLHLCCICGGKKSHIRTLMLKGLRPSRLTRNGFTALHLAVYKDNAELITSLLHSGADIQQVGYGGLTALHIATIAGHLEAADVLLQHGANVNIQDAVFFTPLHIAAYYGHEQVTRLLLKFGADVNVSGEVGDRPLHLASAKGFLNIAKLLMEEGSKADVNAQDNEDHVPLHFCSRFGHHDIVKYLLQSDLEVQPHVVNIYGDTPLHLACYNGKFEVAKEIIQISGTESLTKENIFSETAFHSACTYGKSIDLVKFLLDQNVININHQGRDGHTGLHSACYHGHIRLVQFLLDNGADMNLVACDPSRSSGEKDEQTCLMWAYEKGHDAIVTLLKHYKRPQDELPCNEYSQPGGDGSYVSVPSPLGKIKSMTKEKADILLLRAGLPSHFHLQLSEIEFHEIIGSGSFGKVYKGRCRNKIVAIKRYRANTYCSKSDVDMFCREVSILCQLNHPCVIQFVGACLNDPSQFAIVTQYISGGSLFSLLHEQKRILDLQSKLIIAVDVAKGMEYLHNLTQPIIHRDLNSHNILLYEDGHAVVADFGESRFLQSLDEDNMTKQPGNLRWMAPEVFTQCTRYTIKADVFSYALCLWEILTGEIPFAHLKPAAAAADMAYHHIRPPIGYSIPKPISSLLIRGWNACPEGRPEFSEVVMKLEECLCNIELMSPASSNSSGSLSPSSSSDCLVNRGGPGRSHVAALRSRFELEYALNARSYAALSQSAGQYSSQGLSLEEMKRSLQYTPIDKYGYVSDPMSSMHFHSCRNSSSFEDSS

For the compound `COCCN[C@H]1CC[C@H](Nc2cc(-c3csc(NCC4(C#N)CCOCC4)n3)c(Cl)cn2)CC1`, the Activity in data set [1] is 99%; in [2], 81%; in [3] it was 99%; in [4], 84%; in [5] it was 100%; in [6], 95%. For the same compound, the Activity came to 100% in data set [7]; 80% in data set [9]; 40% in data set [10]; 98% in data set [11]; 100% in data set [12]; 75% in data set [13]. Further, the Activity in [14] came out at 90%; in data set [15] it was 100%; in data set [16], 64%; in data set [19] it was 87%; in data set [20], 100%. Moreover, the Ratio IC50 in the data set listed under Homo sapiens was above 1000. Further, the IC50 at CDK3/Cyclin E was above 10000 nM. Moreover, the inhibition result in data set [8] is “inactive”. This compound also returned a concentration for 50% growth inhibition (GI50) in the data set on MOLM-14 of 1.1 nM. The half-life in data set [17] is 1.72 h. This compound showed a clearance in [18] of 123 mL/min/kg.

The IC50 is the point on the concentration scale where inhibition reaches its midpoint. In general, GI50 refers to the concentration that inhibits growth by half. Read a low GI50 as greater sensitivity of the cells. Broadly, the half-life is the time in which the quantity being followed falls by half. In general, clearance refers to the rate of elimination divided by the concentration.
